Active and inactive are the calls of the source. No cut-off for these calls is given here.
Key:
LNCaP = assay: Cytotoxicity against androgen-dependent human LNCAP cells with T877A AR mutant after 72 hrs by MTT assay; format: functional, cell-based
Outline: (§1)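 Cells seeded at 6000–7000 per well in RPMI 1640 with 10% FBS, penicillin and streptomycin, left overnight, then exposed to a range of concentrations from DMSO stock (final DMSO 0.5%) for 72 h. MTT added for a further 2 h and formazan from viable cells read. IC50 taken from survival curves, 50% inhibition relative to 0.5% DMSO control; top concentration 150 µM.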

PC-3 = assay: Cytotoxicity against androgen-independent human PC3 cells after 72 hrs by MTT assay; format: functional, cell-based; conditions: for IC50: PC-3, 72 h; outline: as §1
CWR22R = assay: Cytotoxicity against human 22Rv1 cells with H874Y AR mutant after 72 hrs by MTT assay; format: functional, cell-based; conditions: 22Rv1, 72 h; outline: as §1
[1] = Cytotoxicity against androgen-independent human C4-2B cells with T877A mutant after 72 hrs by MTT assay; format: functional, cell-based; conditions: LNCaP C4-2B; outline: as §1
[2] = Cytotoxicity against androgen-dependent human MDA PCa 2b cells with T877A/L701H AR mutant after 72 hrs by MTT assay; format: functional, cell-based
Outline: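 Seeded at 6000–7000 cells per well in BRFF-HPC1 medium with 20% FBS, incubated overnight, then treated with serial concentrations diluted from DMSO stock (final DMSO 0.5%) for 72 h. Viability by MTT, 2 h with reagent, formazan measured. IC50 from survival curves as 50% inhibition versus 0.5% DMSO vehicle; maximum concentration tested 150 µM.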

[3] = Cytotoxicity against human RWPE1 cells after 72 hrs by MTT assay; format: cell-based; conditions: RWPE-1, 72 h
Outline: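 Non-tumorigenic prostate epithelial line plated at 6000–7000 cells per well in keratinocyte serum-free medium with 0.05 mg/mL bovine pituitary extract and 5 ng/mL EGF; overnight attachment, then compounds at various concentrations in 0.5% final DMSO for 72 h. MTT 2 h, formazan read; IC50 from survival curves versus DMSO control.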

SMILES	IC50 (LNCaP) [µM]	IC50 (PC-3) [µM]	IC50 (CWR22R) [µM]	IC50 [1] [µM]	IC50 [2] [µM]	IC50 [3] [nM]	Activity (PC-3)
CC1=C(/C=C/C(=O)/C=C/c2ccc(C(F)(F)F)cc2)C(C)(C)CCC1	9.1	12	–	–	–	–	–
CC1=CCCC(C)(C)C1/C=C/C(=O)/C=C/c1ccc(C(F)(F)F)cc1 (centres undefined)	4.7	7.9	3.3	5.2	7	–	–
CC1=CCCC(C)(C)C1/C=C/C(=O)/C=C/c1cc(C(F)(F)F)ccc1F (centres undefined)	1.7	3.1	3.5	4.7	3	–	–
COc1ccc(/C=C/C(=O)/C=C/C2=C(C)CCCC2(C)C)cc1OC	9.5	42	–	–	–	–	–
CC1=CCCC(C)(C)C1/C=C/C(=O)/C=C/c1cccc(C(F)(F)F)c1 (centres undefined)	1	5.2	2.9	4.4	4.4	–	–
CC1=CCCC(C)(C)C1/C=C/C(=O)/C=C/c1ccccc1F (centres undefined)	1.6	4.8	9.4	6	8.3	–	–
CC1=CCCC(C)(C)C1/C=C/C(=O)/C=C/c1cccc([N+](=O)[O-])c1 (centres undefined)	3.3	2.9	4.7	4	5.9	–	–
CC1=C(/C=C/C(=O)/C=C/c2ccc(C(F)(F)F)cc2F)C(C)(C)CCC1O (centres undefined)	2.6	4.6	3.8	–	–	–	–
CC1=C(/C=C/C(=O)/C=C/c2cccc(C)c2)C(C)(C)CCC1	17.8	35	–	–	–	–	–
CC1=C(/C=C/C(=O)/C=C/c2cccc(C#N)c2)C(C)(C)CCC1O (centres undefined)	1.8	7.2	2.2	–	–	1900	–
CC1=C(/C=C/C(=O)/C=C/c2cc(F)cc(C(F)(F)F)c2)C(C)(C)CCC1O (centres undefined)	1.1	3	2.4	–	–	–	–
CC1=C(/C=C/C(=O)/C=C/c2cccc(C(F)(F)F)c2F)C(C)(C)CCC1O (centres undefined)	1.1	2.1	–	–	–	–	–
CC1=C(/C=C/C(=O)/C=C/c2ccccc2F)C(C)(C)CCC1O (centres undefined)	2.9	10.4	3.3	–	–	–	–
CC1=C(/C=C/C(=O)/C=C/c2ccc(O)c([N+](=O)[O-])c2)C(C)(C)CCC1	26.8	> 50	–	–	–	–	–
CC1=CCCC(C)(C)C1/C=C/C(=O)/C=C/c1cccc(C)c1 (centres undefined)	12.2	5.9	15.2	6.2	–	–	–
CC1=C(/C=C/C(=O)/C=C/c2ccccc2F)C(C)(C)CCC1	10.7	22.1	–	–	–	–	–
COc1cccc(/C=C/C(=O)/C=C/C2=C(C)C(O)CCC2(C)C)c1 (centres undefined)	4.9	6.5	–	–	–	–	–
CC1=C(/C=C/C(=O)/C=C/c2cccc(C(F)(F)F)c2)C(C)(C)CCC1	2.8	7.7	–	–	–	–	–
CC1=C(/C=C/C(=O)/C=C/c2cc(C(F)(F)F)ccc2C(F)(F)F)C(C)(C)CCC1O (centres undefined)	3.2	1.9	–	–	4	–	–
CC1=C(/C=C/C(=O)/C=C/c2cccc([N+](=O)[O-])c2)C(C)(C)CCC1	2.7	10	–	–	–	–	–
CC1=C(/C=C/C(=O)/C=C/c2cccc(F)c2)C(C)(C)CCC1	12.9	18.7	–	–	–	–	–
CC1=C(/C=C/C(=O)/C=C/c2ccc([N+](=O)[O-])cc2)C(C)(C)CCC1O (centres undefined)	4.2	15	4.1	–	–	–	–

SMILES	IC50 (LNCaP) [µM]	IC50 (PC-3) [µM]	IC50 (CWR22R) [µM]	IC50 [1] [µM]	IC50 [2] [µM]	IC50 [3] [nM]	Activity (PC-3)
CC1=C(/C=C/C(=O)/C=C/c2cc(C(F)(F)F)cc(C(F)(F)F)c2)C(C)(C)CCC1O (centres undefined)	2.1	7	2.2	–	3.5	–	–
CC1=C(/C=C/C(=O)/C=C/c2cccc(F)c2)C(C)(C)CCC1O (centres undefined)	4.4	16	5.6	–	–	–	–
CC1=C(/C=C/C(=O)/C=C/c2cc(C(F)(F)F)cc(C(F)(F)F)c2)C(C)(C)CCC1	8.7	7.2	–	–	–	–	–
CC(=O)/C=C/C1C(C)=CCCC1(C)C (stereo not drawn) [ALPHA-IONONE]	151	–	–	–	–	–	inactive
CC1=C(/C=C/C(=O)/C=C/c2cccc([N+](=O)[O-])c2)C(C)(C)CCC1O (centres undefined)	2	5.8	1.9	–	6	1900	–
CC1=C(/C=C/C(=O)/C=C/c2cc([N+](=O)[O-])ccc2Cl)C(C)(C)CCC1	4.2	18.9	–	–	–	–	–
CC1=C(/C=C/C(=O)/C=C/c2ccc(F)cc2)C(C)(C)CCC1	7.3	25.8	–	–	–	–	–
CC1=C(/C=C/C(=O)/C=C/c2ccccc2)C(C)(C)CCC1O (centres undefined)	5.8	15.5	8	1.8	12.6	–	–
CC1=C(/C=C/C(=O)/C=C/c2ccc(C(F)(F)F)cc2)C(C)(C)CCC1O (centres undefined)	3	10.2	3.2	–	9.3	–	–
CC1=C(/C=C/C(=O)/C=C/c2cc(C(F)(F)F)ccc2F)C(C)(C)CCC1O (centres undefined)	1.7	3.6	2	–	–	–	–
COc1ccc(/C=C/C(=O)/C=C/C2=C(C)CCCC2(C)C)cc1O	9.9	37.4	–	–	–	–	–
CCOC(OCC)c1cccc(/C=C/C(=O)/C=C/C2=C(C)C(O)CCC2(C)C)c1 (centres undefined)	1.8	4.7	–	–	–	–	–
CC1=C(/C=C/C(=O)/C=C/c2ccc(-c3ccccc3)cc2)C(C)(C)CCC1	14.8	47.8	–	–	–	–	–
COc1cc(/C=C/C(=O)/C=C/C2=C(C)CCCC2(C)C)ccc1O	9.5	21.3	–	–	–	–	–
CC1=C(/C=C/C(=O)/C=C/c2ccc(F)cc2)C(C)(C)CCC1O (centres undefined)	3.9	6.2	7.5	4	–	–	–
CC1=C(/C=C/C(=O)/C=C/c2c(F)cccc2C(F)(F)F)C(C)(C)CCC1O (centres undefined)	4.9	8.8	8.9	–	–	–	–
CCOc1ccc(/C=C/C(=O)/C=C/C2=C(C)CCCC2(C)C)cc1OCC	8.2	> 50	–	–	–	–	–
CC1=C(/C=C/C(=O)/C=C/c2cccc(C)c2)C(C)(C)CCC1O (centres undefined)	4.1	6.2	4.4	–	19	–	–
CC1=CCCC(C)(C)C1/C=C/C(=O)/C=C/c1ccccc1C(F)(F)F (centres undefined)	22.6	19	18.4	11.7	–	–	–
CC1=C(/C=C/C(=O)/C=C/c2ccc(F)c(C(F)(F)F)c2)C(C)(C)CCC1O (centres undefined)	2.2	7.3	3.2	7.3	10	–	–
CC1=C(/C=C/C(=O)/C=C/c2ccccc2C(F)(F)F)C(C)(C)CCC1O (centres undefined)	2.9	3.7	2.3	–	2.9	–	–

Reference: ChEMBL document CHEMBL1136847, “Syntheses and potential anti-prostate cancer activities of ionone-based chalcones” (Bioorg Med Chem Lett, 2009)
